Test results reported in ChEMBL document CHEMBL1649119, “Daptomycin pharmacokinetics in adult oncology patients with neutropenic fever” (Antimicrob Agents Chemother, 2009).

Legend:
[1] = Unbound fraction in healthy human plasma at 4 mg/kg, iv administered as 30 mins infusion every 24 hrs measured on day 7; type: ADME, organism-based; parameters: dose 4 mg/kg, route intravenous
[2] = Mean residence time in cancer patient with neutropenic fever at 6 mg/kg, iv administered as 30 mins infusion every 24 hrs; type: ADME, organism-based; parameters: dose 6 mg/kg, route intravenous; conditions: human, in vivo
Procedure, shortened: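 Patients with neutropenic fever; 6 mg/kg by total body weight, 30-min IV infusion every 24 h; serial plasma sampling predose to 24 h after infusion start. Total plasma drug by validated HPLC; mean residence time from noncompartmental analysis of concentration-time data.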

[3] = Cmax in healthy human at 6 mg/kg, iv administered as 30 mins infusion every 24 hrs measured on day 7; type: ADME, organism-based; parameters: dose 6 mg/kg, route intravenous; conditions: in vivo
[4] = tested on: Homo sapiens; experiment: Apparent volume of distribution in healthy human at 4 mg/kg, iv administered as single dose 30 mins infusion; type: ADME, organism-based; parameters: dose 4 mg/kg, route intravenous; conditions: in vivo, 0.5 h
[5] = Half life in adult human with hepatic impairment at 6 mg/kg, iv administered as single dose 30 mins infusion; type: ADME, organism-based; parameters: dose 6 mg/kg, route intravenous; conditions: in vivo
[6] = Half life in healthy human subjects at 10 mg/kg, iv administered as 30 mins infusion every 24 hrs measured on day 1; type: ADME, organism-based; parameters: dose 10 mg/kg, route intravenous; conditions: in vivo
[7] = Clearance in healthy human subjects at 6 mg/kg, iv administered as 30 mins infusion every 24 hrs measured on days 1-3; type: ADME, organism-based; parameters: dose 6 mg/kg, route intravenous; conditions: in vivo
[8] = tested on: Homo sapiens; experiment: Unbound clearance in healthy human at 8 mg/kg, iv administered as 30 mins infusion every 24 hrs measured on day 7; type: ADME, organism-based; parameters: dose 8 mg/kg, route intravenous; conditions: in vivo
[9] = Cmax in healthy adult human at 6 mg/kg, iv administered as single dose 30 mins infusion; type: ADME, organism-based; parameters: dose 6 mg/kg, route intravenous; conditions: in vivo
[10] = tested on: Staphylococcus; experiment: Antimicrobial activity against Staphylococcus; type: functional
[11] = AUC (0 to infinity) in healthy human at 4 mg/kg, iv administered as single dose 30 mins infusion; type: ADME, organism-based; parameters: time infinity, dose 4 mg/kg, route intravenous; conditions: plasma
[12] = Plasma protein binding in human after 8 hrs; type: ADME, cell-free; conditions: read-out: PPB (converted)
Procedure, shortened: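 Neutropenic-fever oncology patients received 6 mg/kg IV daptomycin; serum was drawn 0.5, 2 and 8 h after the end of infusion. Free drug was obtained by ultrafiltration (30,000-MW cutoff) and quantified by HPLC against a saline-matrix curve of 0.25–100 μg/ml, with total plasma drug also measured. Percent bound was (total − free)/total × 100; results are given as mean ± SD.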

[13] = Renal clearance in healthy adult human at 6 mg/kg, iv administered as single dose 30 mins infusion; type: ADME, organism-based, Kidney; parameters: dose 6 mg/kg, route intravenous; conditions: in vivo, read-out: CL_renal (converted)
[14] = Drug excretion in nonobese adult human urine assessed as unchanged drug at 4 mg/kg, iv administered as single dose 30 mins infusion; type: ADME, organism-based; parameters: dose 4 mg/kg, route intravenous; conditions: read-out: Drug uptake
[15] = Clearance in healthy human subjects at 6 mg/kg, iv administered as 30 mins infusion every 24 hrs measured on day 1; type: ADME, organism-based; parameters: dose 6 mg/kg, route intravenous; conditions: in vivo
[16] = AUC (0 to infinity) in healthy human at 8 mg/kg, iv administered as 30 mins infusion every 24 hrs measured on day 14; type: ADME, organism-based; parameters: time infinity, dose 8 mg/kg, route intravenous; conditions: plasma
[17] = Clearance in nonobese human subjects at 4 mg/kg, iv administered as single dose 30 mins infusion; type: ADME, organism-based; parameters: dose 4 mg/kg, route intravenous; conditions: in vivo
[18] = AUC (0 to infinity) in healthy human subjects at 12 mg/kg, iv administered as 30 mins infusion every 24 hrs measured on day 14; type: ADME, organism-based; parameters: time infinity, dose 12 mg/kg, route intravenous; conditions: plasma
[19] = Half life in healthy human subjects at 6 mg/kg, iv administered as 30 mins infusion every 24 hrs measured on day 4; type: ADME, organism-based; parameters: dose 6 mg/kg, route intravenous; conditions: in vivo
[20] = Half life in healthy human subjects at 8 mg/kg, iv administered as 30 mins infusion every 24 hrs measured on day 1; type: ADME, organism-based; parameters: dose 8 mg/kg, route intravenous; conditions: in vivo
[21] = AUC (0 to infinity) in adult human subjects at 6 mg/kg, iv administered as single dose 30 mins infusion; type: ADME, organism-based; parameters: time infinity, dose 6 mg/kg, route intravenous; conditions: plasma
[22] = Renal clearance in adult human with hepatic impairment at 6 mg/kg, iv administered as single dose 30 mins infusion; type: ADME, organism-based, Kidney; parameters: dose 6 mg/kg, route intravenous; conditions: in vivo, read-out: CL_renal (converted)
[23] = Half life in nonobese adult human at 4 mg/kg, iv administered as single dose 30 mins infusion; type: ADME, organism-based; parameters: dose 4 mg/kg, route intravenous; conditions: in vivo
[24] = Half life in healthy human at 4 mg/kg, iv administered as 30 mins infusion every 24 hrs measured on day 1; type: ADME, organism-based; parameters: dose 4 mg/kg, route intravenous; conditions: in vivo
[25] = Clearance in young healthy human at 4 mg/kg, iv administered as single dose 30 mins infusion; type: ADME, organism-based; parameters: dose 4 mg/kg, route intravenous; conditions: in vivo
[26] = Apparent volume of distribution during terminal phase in healthy human at 8 mg/kg, iv administered as 30 mins infusion every 24 hrs measured on day 14; type: ADME, organism-based; parameters: dose 8 mg/kg, route intravenous; conditions: in vivo
[27] = tested on: Homo sapiens; experiment: Volume of distribution in central compartment in healthy human at 4 mg/kg, iv administered as single dose 30 mins infusion; type: ADME, organism-based; parameters: dose 4 mg/kg, route intravenous; conditions: in vivo, 0.5 h
[28] = AUC (0 to infinity) in moderately obese adult human at 4 mg/kg, iv administered as single dose 30 mins infusion; type: ADME, organism-based; parameters: time infinity, dose 4 mg/kg, route intravenous; conditions: plasma
[29] = Unbound fraction in healthy human plasma at 8 mg/kg, iv administered as 30 mins infusion every 24 hrs measured on day 1; type: ADME, organism-based; parameters: dose 8 mg/kg, route intravenous
[30] = Cmax in healthy human at 6 mg/kg, iv administered as 30 mins infusion every 24 hrs measured on day 1; type: ADME, organism-based; parameters: dose 6 mg/kg, route intravenous; conditions: in vivo
[31] = Renal clearance in nonobese human at 4 mg/kg, iv administered as single dose 30 mins infusion; type: ADME, organism-based, Kidney; parameters: dose 4 mg/kg, route intravenous; conditions: in vivo, read-out: CL_renal (converted)
[32] = Cmax in healthy human subjects at 12 mg/kg, iv administered as 30 mins infusion every 24 hrs measured on day 14; type: ADME, organism-based; parameters: dose 12 mg/kg, route intravenous; conditions: in vivo
[33] = AUC (0 to infinity) in young healthy human at 4 mg/kg, iv administered as single dose 30 mins infusion; type: ADME, organism-based; parameters: dose 4 mg/kg, route intravenous, time infinity; conditions: plasma
[34] = Drug excretion in nonobese human at 4 mg/kg, iv administered as single dose 30 mins infusion; type: ADME, organism-based; parameters: dose 4 mg/kg, route intravenous; conditions: in vivo, read-out: Drug uptake
[35] = Clearance in healthy human subjects at 12 mg/kg, iv administered as 30 mins infusion every 24 hrs measured on day 1; type: ADME, organism-based; parameters: dose 12 mg/kg, route intravenous; conditions: in vivo
[36] = Half life in moderately obese adult human at 4 mg/kg, iv administered as single dose 30 mins infusion; type: ADME, organism-based; parameters: dose 4 mg/kg, route intravenous; conditions: in vivo
[37] = Volume of distribution at steady state in morbidly obese human at 4 mg/kg, iv administered as single dose 30 mins infusion; type: ADME, organism-based; parameters: dose 4 mg/kg, route intravenous; conditions: in vivo, read-out: Vdss
[38] = Cmax in healthy human at 4 mg/kg, iv administered as single dose 30 mins infusion; type: ADME, organism-based; parameters: dose 4 mg/kg, route intravenous; conditions: in vivo
[39] = Cmax in healthy human subjects at 12 mg/kg, iv administered as 30 mins infusion every 24 hrs measured on day 4; type: ADME, organism-based; parameters: dose 12 mg/kg, route intravenous; conditions: in vivo
[40] = AUC (0 to infinity) in healthy human subjects at 10 mg/kg, iv administered as 30 mins infusion every 24 hrs measured on day 14; type: ADME, organism-based; parameters: time infinity, dose 10 mg/kg, route intravenous; conditions: plasma
[41] = Clearance in adult human subjects at 6 mg/kg, iv administered as single dose 30 mins infusion; type: ADME, organism-based; parameters: dose 6 mg/kg, route intravenous; conditions: in vivo
[42] = Plasma concentration in old healthy human at 4 mg/kg, iv administered as single dose 30 mins infusion measured after 24 hrs; type: ADME, organism-based; parameters: dose 4 mg/kg, route intravenous
[43] = Apparent volume of distribution during terminal phase in healthy human subjects at 12 mg/kg, iv administered as 30 mins infusion every 24 hrs measured on day 14; type: ADME, organism-based; parameters: dose 12 mg/kg, route intravenous; conditions: in vivo
[44] = Apparent volume of distribution during terminal phase in healthy human subjects at 10 mg/kg, iv administered as 30 mins infusion every 24 hrs measured on day 14; type: ADME, organism-based; parameters: dose 10 mg/kg, route intravenous; conditions: in vivo
[45] = Cmax in healthy human subjects at 8 mg/kg, iv administered as 30 mins infusion every 24 hrs measured on day 1; type: ADME, organism-based; parameters: dose 8 mg/kg, route intravenous; conditions: in vivo

Q: For CCCCCCCCCC(=O)N[C@@H](Cc1c[nH]c2ccccc12)C(=O)N[C@H](CC(N)=O)C(=O)N[C@@H](CC(=O)O)C(=O)N[C@@H]1C(=O)NCC(=O)N[C@@H](CCCN)C(=O)N[C@@H](CC(=O)O)C(=O)N[C@H](C)C(=O)N[C@@H](CC(=O)O)C(=O)NCC(=O)N[C@H](CO)C(=O)N[C@@H]([C@H](C)CC(=O)O)C(=O)N[C@@H](CC(=O)c2ccccc2N)C(=O)O[C@@H]1C, which fraction unbound at 7 day [1] is on record?
A: 0.08

Q: What about the MRT [2] of the same compound?
A: 11.9 h

Q: And the Cmax [3]?
A: 98.6 µg/mL

Q: What about the Vd [4] of the same compound?
A: 6350 mL

Q: What about the half-life [5] of the same compound?
A: 8.97 h

Q: And the half-life [6]?
A: 8.4 h

Q: What about the clearance [7] of the same compound?
A: 0.158 mL/min/kg

Q: And the CL [8]?
A: 0.682 mL/min/kg

Q: What about the Cmax [9] of the same compound?
A: 82 µg/mL

Q: What about the MIC90 [10] of the same compound?
A: < 1 µg/mL

Q: And the AUC(0-inf) [11]?
A: 530 µg·h/mL

Q: And the fraction unbound at 8 h [12]?
A: 0.068

Q: And the CL renal at 0.5 h [13]?
A: 0.064 mL/min/kg

Q: What about the dose excreted at 0.5 h [14] of the same compound?
A: 52.3%

Q: And the clearance [15]?
A: 0.165 mL/min/kg

Q: What about the AUC(0-inf) [16] of the same compound?
A: 1090 µg·h/mL

Q: And the clearance [17]?
A: 0.2 mL/min/kg

Q: What about the AUC(0-inf) [18] of the same compound?
A: 1290 µg·h/mL

Q: And the half-life [19]?
A: 7.9 h

Q: And the half-life [20]?
A: 7.3 h

Q: And the AUC(0-inf) [21]?
A: 928 µg·h/mL

Q: And the CL renal at 0.5 h [22]?
A: 0.0608 mL/min/kg

Q: What about the half-life [23] of the same compound?
A: 6.83 h

Q: What about the half-life [24] of the same compound?
A: 7.4 h

Q: What about the clearance [25] of the same compound?
A: 0.252 mL/min/kg

Q: What about the Vd [26] of the same compound?
A: 0.095 L/kg

Q: And the Vd [27]?
A: 3420 mL

Q: And the AUC(0-inf) [28]?
A: 421 µg·h/mL

Q: What about the fraction unbound at 1 day [29] of the same compound?
A: 0.09

Q: What about the Cmax [30] of the same compound?
A: 86.4 µg/mL

Q: What about the CL renal at 0.5 h [31] of the same compound?
A: 0.098 mL/min/kg

Q: And the Cmax [32]?
A: 182 µg/mL

Q: And the AUC(0-inf) [33]?
A: 301 µg·h/mL

Q: And the dose excreted at 0.5 h [34]?
A: 48.6%

Q: And the clearance [35]?
A: 0.167 mL/min/kg

Q: What about the half-life [36] of the same compound?
A: 7.34 h

Q: And the Vd [37]?
A: 0.09 L/kg

Q: And the Cmax [38]?
A: 77.5 µg/mL

Q: And the Cmax [39]?
A: 184 µg/mL

Q: And the AUC(0-inf) [40]?
A: 1080 µg·h/mL

Q: And the clearance [41]?
A: 0.109 mL/min/kg

Q: What about the concentration at 24 h [42] of the same compound?
A: 6.38 µg/mL

Q: What about the Vd [43] of the same compound?
A: 0.0992 L/kg

Q: And the Vd [44]?
A: 0.0858 L/kg

Q: What about the Cmax [45] of the same compound?
A: 106 µg/mL
